In ChEMBL document CHEMBL1131138, “A novel class of orally active non-peptide bradykinin B2 receptor antagonists. 3. Discovering bioisosteres of the imidazo[1,2-a] pyridine moiety” (J Med Chem, 1998) one finds IC50 data, which are given here for 22 compounds.

For assay [1], the target named is T1, B2 bradykinin receptor (Homo sapiens, UniProt P30411).
T1 sequence (P30411 whole entry): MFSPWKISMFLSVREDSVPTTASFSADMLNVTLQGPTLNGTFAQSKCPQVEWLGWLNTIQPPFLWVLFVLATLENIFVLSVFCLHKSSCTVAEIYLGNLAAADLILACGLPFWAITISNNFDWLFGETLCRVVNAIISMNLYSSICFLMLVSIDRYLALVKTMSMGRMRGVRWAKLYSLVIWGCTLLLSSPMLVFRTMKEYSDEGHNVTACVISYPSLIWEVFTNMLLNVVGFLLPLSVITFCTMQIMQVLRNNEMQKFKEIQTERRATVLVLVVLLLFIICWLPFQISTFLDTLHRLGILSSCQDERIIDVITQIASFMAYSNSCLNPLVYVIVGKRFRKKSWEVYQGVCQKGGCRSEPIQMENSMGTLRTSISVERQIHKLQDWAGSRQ
Description: Inhibition specific binding of [3H]BK (1.0 nM) to human Bradykinin receptor B2 which was expressed in CHO (Chinese hamster ovary) cells by 50%. The assay is classed as cell-based. The essentials: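 CHO (dhfr−) cells stably expressing human B2 receptor, seeded at 3.0 × 10^4 cells/well and cultured 1 day. Whole cells incubated with 1.0 nM [3H]BK plus compound for 2 h at 4 °C in HEPES/N-methyl-D-glucamine buffer pH 7.2 with bacitracin, enalaprilat and BSA. Washed, solubilized in SDS/NaOH and counted. Nonspecific binding with 1 μM BK; DMSO below 3%; three experiments.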

Assay [2] deals with T2, B2 bradykinin receptor (Cavia porcellus, UniProt O70526).
T2 sequence (O70526 whole entry): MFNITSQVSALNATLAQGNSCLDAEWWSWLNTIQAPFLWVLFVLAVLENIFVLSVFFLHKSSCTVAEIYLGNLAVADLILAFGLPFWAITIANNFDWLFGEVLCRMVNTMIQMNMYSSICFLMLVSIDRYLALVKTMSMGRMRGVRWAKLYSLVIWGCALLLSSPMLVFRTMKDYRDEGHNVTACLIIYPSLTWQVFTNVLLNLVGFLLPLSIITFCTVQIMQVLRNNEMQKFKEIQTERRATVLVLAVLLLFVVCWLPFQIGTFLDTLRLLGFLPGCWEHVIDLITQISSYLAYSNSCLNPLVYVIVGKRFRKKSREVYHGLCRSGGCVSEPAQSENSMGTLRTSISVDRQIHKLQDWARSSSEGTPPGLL
The experiment in a line: Concentration required to inhibit specific binding of [ 3H]BK (0.06 nM) to Bradykinin receptor B2 in guinea pig ileum membrane preparations by 50%. The assay is classed as cell membranes. The essentials:
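Ileal membranes from male Hartley guinea pigs (0.2 mg protein/mL) in TES buffer pH 6.8 with phenanthroline, bacitracin, DTT, captopril and BSA. Incubated with 0.06 nM [3H]BK plus compound for 60 min at room temperature, then filtered through GF/B and counted by scintillation.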

Bounds are passed on as bounds.

Usually IC50 stands for the concentration that inhibits the measured activity by half. Read a low IC50 as inhibition by little substance. On to `Cc1cnc2cccc(OCc3c(Cl)ccc(N(C)C(=O)CNC(=O)/C=C/c4ccc(C(=O)N(C)C)cc4)c3Cl)c2n1`, for which the half-maximal inhibitory concentration (IC50) at B2 bradykinin receptor [1] is 44 nM; at B2 bradykinin receptor [2], 1.9 nM.

In the case of `CNC(=O)c1ccc(/C=C/C(=O)NCC(=O)N(C)c2ccc(Cl)c(COc3cccc4c3nc(-c3ccccc3)n4C)c2Cl)cc1`, the IC50 on B2 bradykinin receptor [1] was over 1000 nM; at B2 bradykinin receptor [2] it was 510 nM.

Take `Cc1ccc2cccc(OCc3c(Cl)ccc(N(C)C(=O)CNC(=O)/C=C/c4ccc(C(=O)Nc5ccccc5)cc4)c3Cl)c2n1`: the results for the IC50 at B2 bradykinin receptor [1] and at B2 bradykinin receptor [2] were 11 nM and 6.3 nM, respectively.

As for `CNC(=O)c1ccc(/C=C/C(=O)NCC(=O)N(C)c2ccc(C)c(COc3cccc4c3nc(COC)n4C)c2C)cc1`, the values for the IC50 on B2 bradykinin receptor [1] and at B2 bradykinin receptor [2] were 9100 nM and 1000 nM, respectively.

Take `CNC(=O)c1ccc(/C=C/C(=O)NCC(=O)N(C)c2ccc(C)c(COc3cccc4c3nc(NC)n4C)c2C)cc1`: the results for the IC50 at B2 bradykinin receptor [1] and at B2 bradykinin receptor [2] were 670 nM and 94 nM, respectively.

`CNC(=O)c1ccc(/C=C/C(=O)NCC(=O)N(C)c2ccc(C)c(COc3cccc4c3nc(C(C)=O)n4C)c2C)cc1`: the IC50 stood at 94 nM on B2 bradykinin receptor [1] and 200 nM at B2 bradykinin receptor [2].

Take `Cc1ccc2cccc(OCc3c(Cl)ccc(N(C)C(=O)CNC(=O)/C=C/c4ccc(C(=O)Nc5ccccn5)cc4)c3Cl)c2n1`: the figures for the concentration for half-maximal inhibition (IC50) on B2 bradykinin receptor [1] and at B2 bradykinin receptor [2] were 30 nM and 11 nM, respectively.

As for `Cc1nc2c(OCc3c(Cl)ccc(N(C)C(=O)CNC(=O)/C=C/c4ccc(C(=O)N(C)C)cc4)c3Cl)cccn2c1Br`, the IC50 on B2 bradykinin receptor [1] came to 2.2 nM.

Take `Cc1ccc2cccc(OCc3c(C)ccc(N(C)C(=O)CNC(=O)/C=C/c4ccc(N5CCCC5=O)nc4)c3C)c2n1`: the values for the IC50 on B2 bradykinin receptor [1] and on B2 bradykinin receptor [2] were 39 nM and 1.4 nM, respectively.

Regarding `CCOc1nc2c(OCc3c(C)ccc(N(C)C(=O)CNC(=O)/C=C/c4ccc(C(=O)NC)cc4)c3C)cccc2n1C`, the IC50 was found to be 730 nM at B2 bradykinin receptor [1] and 90 nM on B2 bradykinin receptor [2].

Turning to `Cc1cnc2cccc(OCc3c(C)ccc(N(C)C(=O)CNC(=O)/C=C/c4ccc(N5CCCC5=O)cc4)c3C)c2n1`, the figures for the IC50 at B2 bradykinin receptor [1] and on B2 bradykinin receptor [2] were 46 nM and 2.4 nM, respectively.

Regarding `CNC(=O)c1ccc(/C=C/C(=O)NCC(=O)N(C)c2ccc(C)c(COc3cccc4ncc(C)nc34)c2C)cc1`, the figures for the IC50 at B2 bradykinin receptor [1] and at B2 bradykinin receptor [2] were 17 nM and 3.5 nM, respectively.

Regarding `Cc1cnc2cccc(OCc3c(C)ccc(N(C)C(=O)CNC(=O)/C=C/c4ccc(C(=O)N(C)C)cc4)c3C)c2n1`, the half-maximal inhibitory concentration (IC50) on B2 bradykinin receptor [1] is 130 nM; on B2 bradykinin receptor [2] it was 4.1 nM.

Turning to `CNC(=O)c1ccc(/C=C/C(=O)NCC(=O)N(C)c2ccc(C)c(COc3cccc4ccc(C)nc34)c2C)cn1`, the figures for the IC50 on B2 bradykinin receptor [1] and on B2 bradykinin receptor [2] were 58 nM and 2.2 nM, respectively.

In the case of `CCn1c(C)nc2c(OCc3c(Cl)ccc(N(C)C(=O)CNC(=O)/C=C/c4ccc(C(=O)NC)cc4)c3Cl)cccc21`, the IC50 at B2 bradykinin receptor [1] turned out to be 48 nM; at B2 bradykinin receptor [2], 8.9 nM.

For `CCOC(=O)Cc1nc2c(OCc3c(C)ccc(N(C)C(=O)CNC(=O)/C=C/c4ccc(C(=O)NC)cc4)c3C)cccc2n1C`, the half-maximal inhibitory concentration (IC50) at B2 bradykinin receptor [1] amounted to 8400 nM; on B2 bradykinin receptor [2], 1100 nM.

Compound `CNC(=O)c1ccc(/C=C/C(=O)NCC(=O)N(C)c2ccc(Cl)c(COc3cccn4c(Br)c(C)nc34)c2Cl)cc1` gave an IC50 at B2 bradykinin receptor [1] of 9 nM.

`CC(=O)Nc1ccc(/C=C/C(=O)NCC(=O)N(C)c2ccc(C)c(COc3cccc4ncc(C)nc34)c2C)cn1`: the concentration for half-maximal inhibition (IC50) on B2 bradykinin receptor [1] was 130 nM; at B2 bradykinin receptor [2] it was 48 nM.

As for `CNC(=O)c1ccc(/C=C/C(=O)NCC(=O)N(C)c2ccc(C)c(COc3cccc4c3nc(SC)n4C)c2C)cc1`, the results for the half-inhibitory concentration (IC50) at B2 bradykinin receptor [1] and at B2 bradykinin receptor [2] were 79 nM and 9.5 nM, respectively.

`CNC(=O)c1ccc(/C=C/C(=O)NCC(=O)N(C)c2ccc(C)c(COc3cccc4c3nc(N(C)C)n4C)c2C)cc1`: the IC50 is 160 nM on B2 bradykinin receptor [1] and 38 nM at B2 bradykinin receptor [2].

In the case of `CNC(=O)c1ccc(/C=C/C(=O)NCC(=O)N(C)c2ccc(C)c(COc3cccc4ncc(C)nc34)c2C)cn1`, the half-maximal inhibitory concentration (IC50) on B2 bradykinin receptor [1] amounted to 590 nM; on B2 bradykinin receptor [2], 18 nM.

Turning to `CNC(=O)c1ccc(/C=C/C(=O)NCC(=O)N(C)c2ccc(Cl)c(COc3cccc4c(C)c(C)oc34)c2Cl)cc1`, the IC50 at B2 bradykinin receptor [1] was 270 nM; at B2 bradykinin receptor [2] it was 23 nM.
